According to PMC10685179 (RSC Advances, 2023):
≈ marks a conversion by molar mass, not a printed value. Residues, ends and D or L forms follow the SMILES beside them. *: point of attachment. βNA = c1ccc2cc(N*)ccc2c1

Columns and labels:
E. faecalis KA247 [1] = experiment: Broth microdilution MIC and MBC; type: cell-based; settings: Enterococcus faecalis, KA247, 24 h
S. aureus KA112 [2] = experiment: Checkerboard microdilution synergy with fosfomycin; type: cell-based, Staphylococcus aureus
[3] = system: BNL: mouse normal liver cells; experiment: SRB cytotoxicity assay on normal cells; type: cell-based
Summary of the method: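 Mouse normal liver BNL cells were grown in DMEM with 10% heat-inactivated FBS, penicillin and streptomycin, at 37 °C in 5% CO2. […] SRB assay: 10% TCA fixation at 4 °C for 1 h, 0.4% SRB for 10 min at room temperature, 1% acetic acid washes, 10 mM Tris solubilisation, absorbance at 540 nm. Mean of three, with SD.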

E. faecalis KA247 [4] = experiment: Checkerboard microdilution synergy with fosfomycin; type: cell-based, Enterococcus faecalis
C. tropicalis KA205 [5] = experiment: Agar well-diffusion, inhibition zone; type: cell-based, Candida tropicalis; settings: for zone of inhibition at 10 µM: Candida tropicalis, KA205, read-out: Average diameter of inhibition zone (ZI)
Summary of the method: (§1)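 Clinical MDR isolates from complicated UTI patients. Suspensions were made in Tryptic Soya and Sabouraud broths from subcultures on Tryptic Soya and Sabouraud agar plates. Agar well diffusion followed CLSI guidelines, with test compounds applied at 10 μM in DMSO. Fosfomycin and fluconazole were positive controls and DMSO the negative control. Zone diameters were read in mm, in triplicate.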

C. tropicalis KA205 [6] = experiment: Broth microdilution MIC and MFC; type: cell-based; settings: Candida tropicalis; for MIC: KA205, 24 h; for MFC: KA205, read-out: MFC/MIC
E. coli KA780 [7] = experiment: Broth microdilution MIC and MBC; type: cell-based; settings: Escherichia coli; for MIC: KA780, 24 h; for MBC: KA780, read-out: MBC/MIC
MDR microbial isolates = experiment: Time-kill kinetics, whole panel; type: cell-based; settings: all pathogenic isolates
Summary of the method: (§2)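 Untreated organisms served as controls. Bacteria were sampled at 0, 2, 4, 6, 8, 12, 18 and 24 h, and fungi at 0, 2, 4, 6, 8, 18, 24 and 48 h. Counts were made by plate count and plotted as log10 CFU mL−1 versus time.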

fungal isolates [8] = experiment: Time-kill kinetics, fungal isolates; type: cell-based; settings: at MIC
Summary of the method: as §2

C. tropicalis KA205 [9] = experiment: Checkerboard microdilution synergy with fluconazole; type: cell-based, Candida tropicalis
P. mirabilis KA320 [10] = experiment: Checkerboard microdilution synergy with fosfomycin; type: cell-based, Proteus mirabilis
P. mirabilis KA320 [11] = experiment: Agar well-diffusion, inhibition zone; type: cell-based, Proteus mirabilis
Summary of the method: as §1

E. coli KA780 [12] = experiment: Checkerboard microdilution synergy with fosfomycin; type: cell-based, Escherichia coli
E. faecalis KA247 [13] = experiment: Agar well-diffusion, inhibition zone; type: cell-based, Enterococcus faecalis
Summary of the method: as §1

E. coli MurA enzyme = E. coli MurA enzyme (Escherichia coli, UniProt P0A749); experiment: MurA enzyme inhibition assay; type: biochemical
Sequence of E. coli MurA enzyme (P0A749 whole entry, the tested form may be a part): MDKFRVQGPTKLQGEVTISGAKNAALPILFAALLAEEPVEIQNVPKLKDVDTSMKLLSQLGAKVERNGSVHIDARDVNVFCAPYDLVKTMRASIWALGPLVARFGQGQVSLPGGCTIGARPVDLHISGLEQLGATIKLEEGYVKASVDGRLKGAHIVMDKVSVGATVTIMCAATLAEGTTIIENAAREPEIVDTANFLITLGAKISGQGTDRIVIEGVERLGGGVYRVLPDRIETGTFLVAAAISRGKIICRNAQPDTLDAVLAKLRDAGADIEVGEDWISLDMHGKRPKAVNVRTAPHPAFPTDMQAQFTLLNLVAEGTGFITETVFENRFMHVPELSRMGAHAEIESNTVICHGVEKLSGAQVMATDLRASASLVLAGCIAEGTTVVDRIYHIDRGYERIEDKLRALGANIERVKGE

S. aureus KA112 [14] = experiment: Agar well-diffusion, inhibition zone; type: cell-based, Staphylococcus aureus
Summary of the method: as §1

C. albicans KA205 [15] = experiment: Checkerboard microdilution synergy with fluconazole; type: cell-based, Candida albicans
bacterial isolates [16] = experiment: Time-kill kinetics, bacterial isolates; type: cell-based; settings: at MIC
Summary of the method: as §2

S. aureus KA112 [17] = experiment: Broth microdilution MIC and MBC; type: cell-based; settings: Staphylococcus aureus; for MIC: KA112, 24 h; for MBC: KA112, read-out: MBC/MIC
C. albicans KA205 [18] = experiment: Broth microdilution MIC and MFC; type: cell-based; settings: Candida albicans; for MIC: KA205, 24 h; for MFC: KA205, read-out: MFC/MIC
P. mirabilis KA320 [19] = experiment: Broth microdilution MIC and MBC; type: cell-based; settings: Proteus mirabilis; for MIC: KA320, 24 h; for MBC: KA320, read-out: MBC/MIC
C. albicans KA205 [20] = experiment: Agar well-diffusion, inhibition zone; type: cell-based, Candida albicans; settings: for zone of inhibition at 10 µM: Candida albicans, KA205, read-out: Average diameter of inhibition zone (ZI)
Summary of the method: as §1

E. coli KA780 [21] = experiment: Agar well-diffusion, inhibition zone; type: cell-based, Escherichia coli
Summary of the method: as §1

[22] = Physical and chemical stability after gamma irradiation; type: physicochemical; settings: gamma radiation 3.0 kGy to 20.0 kGy
Summary of the method: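 Compound powders in sterile tubes were irradiated by a 60Co source at 3.0, 5.0, 7.0, 10.0, 15.0 and 20.0 kGy, at a dose rate of 0.9 kGy h−1. Non-irradiated and irradiated samples were checked for physical and chemical changes by UV-VIS spectrophotometry at 560 nm.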

[23] = system: fosfomycin-resistant (FO-R) E. coli KA780; experiment: SEM of outer membrane integrity; type: cell-based; settings: at MIC, compared with DMSO
bacterial isolates [24] = experiment: Broth microdilution MIC/MBC, bacterial panel; type: cell-based; settings: pyrrole 6b versus thiophene 6a; bacteria
E. coli Kam3-AcrB = experiment: Ethidium bromide; type: cell-based; settings: phosphonates 0.06 to 2 μg mL^−1; PaβN 20 μg mL^−1
Summary of the method: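 E. coli Kam3-AcrB (pSYC plasmid encoding AcrB) was grown to mid-log phase in TS broth and pelleted at 5000×g for 5 min at 4 °C. Cells were washed twice in PBS pH 7.4 and adjusted to OD600 ≈0.5. Cells were treated with phosphonates (0.06–2 μg mL−1) or 0.1% DMSO for 12 h, then combined with EtBr, 25 mM glucose (final) and PaβN 20 μg mL−1. Fluorescence was read over 38 min, […], as RFU.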

[25] = system: MDR bacterial and fungal isolates; experiment: Broth microdilution MIC/MBC/MFC, whole panel; type: cell-based; settings: bactericidal/fungicidal if MBC or MFC not greater than four times the MIC
fungal isolates [26] = experiment: Broth microdilution MIC/MFC, fungal panel; type: cell-based
fungal isolates [27] = experiment: Agar well-diffusion, inhibition zone, fungal panel; type: cell-based
Summary of the method: as §1

[28] = 10 μM (DMSO), mean of three ± SEM

Which results are given for CN(C)c1ccc(C(Nc2nc3c(-c4ccc([N+](=O)[O-])cc4)nn(-c4ccccc4)c3s2)P(=O)(Oc2ccccc2)Oc2ccccc2)cc1 (stereo not drawn) [Compound 5b, Diphenyl((4-(dimethylamino)phenyl)((3-(4-nitrophenyl)-1-phenyl-1H-pyrazolo[4,3-d]thiazol-5-yl)amino)methyl)phosphonate]?
MIC (E. faecalis KA247 [1]): 0.125 µg/mL (≈ 0.178 µM); combination effect (S. aureus KA112 [2]): S (FICI ≤ 0.5 (synergism)); Fractional inhibitory concentration index (ΣFICI) (S. aureus KA112 [2]; combination with fosfomycin): 0.5; IC50 [3]: > 100 µM; combination effect (E. faecalis KA247 [4]): S (FICI ≤ 0.5 (synergism)); Fractional inhibitory concentration index (ΣFICI) (E. faecalis KA247 [4]; combination with fosfomycin): 0.5; Average diameter of inhibition zone (ZI) (C. tropicalis KA205 [5]; [28]): 21 ± 0.32 mm; MIC (C. tropicalis KA205 [6]): 0.5 µg/mL (≈ 0.712 µM); MFC (C. tropicalis KA205 [6]): 0.5 µg/mL (≈ 0.712 µM); MIC (E. coli KA780 [7]): 0.06 µg/mL (≈ 0.0854 µM); MBC (E. coli KA780 [7]): 0.5 µg/mL (≈ 0.712 µM); microbial reduction relative to the initial inoculum (MDR microbial isolates): ≥ 3 log10; time of maximum killing rate / maximum reduction in cell counts (fungal isolates [8]): 18 h; combination effect (C. tropicalis KA205 [9]): P (0.5 < FICI > 1 (partial synergism)); Fractional inhibitory concentration index (ΣFICI) (C. tropicalis KA205 [9]; combination with fluconazole): 0.75; combination effect (P. mirabilis KA320 [10]): S (FICI ≤ 0.5 (synergism)); Fractional inhibitory concentration index (ΣFICI) (P. mirabilis KA320 [10]; combination with fosfomycin): 0.25; Average diameter of inhibition zone (ZI) (P. mirabilis KA320 [11]; [28]): 23 ± 0.78 mm; combination effect (E. coli KA780 [12]): S (FICI ≤ 0.5 (synergism)); Fractional inhibitory concentration index (ΣFICI) (E. coli KA780 [12]; combination with fosfomycin): 0.25; Average diameter of inhibition zone (ZI) (E. faecalis KA247 [13]; [28]): 23 ± 0.88 mm; IC50 (E. coli MurA enzyme; IC50, preincubation 0 min): 45 µM; IC50 (E. coli MurA enzyme; IC50, preincubation 10 min): 4.5 µM; RA (residual activity) (E. coli MurA enzyme; at 100 μM, preincubation 10 min): 4 ± 0.55%; remaining activity at 100 µM (E. coli MurA enzyme; read-out: RA (residual activity), at 100 μM, preincubation 10 min): 7%; Average diameter of inhibition zone (ZI) (S. aureus KA112 [14]; [28]): 24 ± 0.03 mm; combination effect (C. albicans KA205 [15]): P (0.5 < FICI > 1 (partial synergism)); Fractional inhibitory concentration index (ΣFICI) (C. albicans KA205 [15]; combination with fluconazole): 0.75; time of maximum killing rate (bacterial isolates [16]): 8 h; MIC (S. aureus KA112 [17]): 0.06 µg/mL (≈ 0.0854 µM); MBC (S. aureus KA112 [17]): 1 µg/mL (≈ 1.42 µM); MIC (C. albicans KA205 [18]): 0.125 µg/mL (≈ 0.178 µM); MFC (C. albicans KA205 [18]): 1 µg/mL (≈ 1.42 µM); MIC (P. mirabilis KA320 [19]): 0.25 µg/mL (≈ 0.356 µM); MBC (P. mirabilis KA320 [19]): 0.5 µg/mL (≈ 0.712 µM); Average diameter of inhibition zone (ZI) (C. albicans KA205 [20]; [28]): 22 ± 0.22 mm; Average diameter of inhibition zone (ZI) (E. coli KA780 [21]; [28]): 25 ± 0.00 mm; physical changes (odor, color, clarity, solubility, and form) after irradiation [22]: no changes occurred; stability of the chemical structure after irradiation ([22]; UV-VIS spectrophotometer): confirmed the stability of the chemical structure; effect on outer membrane (SEM image) [23]: perturbation in the membrane and distinct ruptures of the OM integrity

Which MIC (E. faecalis KA247 [1]) does the source give for O=[N+]([O-])c1ccc(-c2nn(-c3ccccc3)c3sc(NC(c4ccc[nH]4)P(=O)(Oc4ccccc4)Oc4ccccc4)nc23)cc1 (stereo not drawn) [Compound 6b, Diphenyl(((3-(4-nitrophenyl)-1-phenyl-1H-pyrazolo[4,3-d]thiazol-5-yl)amino)(1H-pyrrol-2-yl)methyl)phosphonate] here?
The MIC was 0.25 µg/mL (≈ 0.385 µM).

What about the zone of inhibition at 10 µM (C. tropicalis KA205 [5]) of the same compound?
The zone of inhibition at 10 µM was 21 ± 0.7 mm.

And the “higher activity by MIC” value (bacterial isolates [24])?
Its value is about 8 folds.

And the MIC (C. tropicalis KA205 [6])?
The MIC was 0.5 µg/mL (≈ 0.771 µM).

What about the MFC (C. tropicalis KA205 [6]) of the same compound?
Its MFC is 1 µg/mL (≈ 1.54 µM).

And the MIC (E. coli KA780 [7])?
Its MIC is 0.125 µg/mL (≈ 0.193 µM).

What about the MBC (E. coli KA780 [7]) of the same compound?
Its MBC is 0.5 µg/mL (≈ 0.771 µM).

And the zone of inhibition at 10 µM (P. mirabilis KA320 [11]; Proteus mirabilis, KA320, read-out: Average diameter of inhibition zone (ZI))?
Its zone of inhibition at 10 µM is 22 ± 0.12 mm.

What about the zone of inhibition at 10 µM (E. faecalis KA247 [13]; Enterococcus faecalis, KA247, read-out: Average diameter of inhibition zone (ZI)) of the same compound?
Its zone of inhibition at 10 µM is 22 ± 0.55 mm.

And the zone of inhibition at 10 µM (S. aureus KA112 [14]; Staphylococcus aureus, KA112, read-out: Average diameter of inhibition zone (ZI))?
Its zone of inhibition at 10 µM is 23 ± 0.77 mm.

What about the MIC (S. aureus KA112 [17]) of the same compound?
The MIC was 0.125 µg/mL (≈ 0.193 µM).

And the MBC (S. aureus KA112 [17])?
Its MBC is 0.5 µg/mL (≈ 0.771 µM).

And the MIC (C. albicans KA205 [18])?
The MIC was 0.25 µg/mL (≈ 0.385 µM).

And the MFC (C. albicans KA205 [18])?
Its MFC is 1 µg/mL (≈ 1.54 µM).

What about the MIC (P. mirabilis KA320 [19]) of the same compound?
The MIC was 0.25 µg/mL (≈ 0.385 µM).

What about the MBC (P. mirabilis KA320 [19]) of the same compound?
The MBC was 1 µg/mL (≈ 1.54 µM).

What about the zone of inhibition at 10 µM (C. albicans KA205 [20]) of the same compound?
The zone of inhibition at 10 µM was 21 ± 0.91 mm.

What about the zone of inhibition at 10 µM (E. coli KA780 [21]; Escherichia coli, KA780, read-out: Average diameter of inhibition zone (ZI)) of the same compound?
The zone of inhibition at 10 µM was 24 ± 0.86 mm.

For NC(N)=NCCC[C@H](NC(=O)[C@@H](N)Cc1ccccc1)C(=O)Nc1ccc2ccccc2c1 [PAβN] (H-Phe-Arg-βNA), which EtBr accumulation (E. coli Kam3-AcrB) is on record?
Its EtBr accumulation is “increases the accumulation of EtBr”.

Which results are given for OC(Cn1cncn1)(Cn1cncn1)c1ccc(F)cc1F [FCA, fluconazole, reference compound]?
bactericidal/fungicidal effect [25]: bactericidal and fungicidal activities; zone of inhibition at 10 µM (C. tropicalis KA205 [5]): 17 ± 0.15 mm; MIC (C. tropicalis KA205 [6]): 4 µg/mL (≈ 13.1 µM); MFC (C. tropicalis KA205 [6]): 0.5 µg/mL (≈ 1.63 µM); time of maximum killing rate / maximum reduction in cell counts (fungal isolates [8]): 48 h; MFC (fungal isolates [26]): 2 µg/mL (≈ 6.53 µM); zone of inhibition at 10 µM (fungal isolates [27]): 17 mm; MIC (C. albicans KA205 [18]): 2 µg/mL (≈ 6.53 µM); MFC (C. albicans KA205 [18]): 1 µg/mL (≈ 3.27 µM); zone of inhibition at 10 µM (C. albicans KA205 [20]): 17 ± 0.99 mm
